The target of experiment [1] is T1, DNA topoisomerase 2-alpha (Homo sapiens, UniProt P11388). Kind of experiment: Inhibition of DNA topoisomerase 2alpha-mediated pBR322 DNA cleavage at 50 uM by SDS-PAGE. Summed up: (§1)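 Topoisomerase IIα (150 ng) with 80 ng pBR322 and 0.5 mM ATP in pH 8.0 Tris/KCl/NaCl/MgCl2/glycerol buffer. Drug added last from DMSO. Incubated 10 min at 37°C, quenched with SDS/EDTA, then proteinase K 30 min at 55°C. Linear DNA resolved on a 1.2% agarose ethidium bromide gel against a HindIII-linearised pBR322 marker.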
T1 sequence (P11388 whole entry): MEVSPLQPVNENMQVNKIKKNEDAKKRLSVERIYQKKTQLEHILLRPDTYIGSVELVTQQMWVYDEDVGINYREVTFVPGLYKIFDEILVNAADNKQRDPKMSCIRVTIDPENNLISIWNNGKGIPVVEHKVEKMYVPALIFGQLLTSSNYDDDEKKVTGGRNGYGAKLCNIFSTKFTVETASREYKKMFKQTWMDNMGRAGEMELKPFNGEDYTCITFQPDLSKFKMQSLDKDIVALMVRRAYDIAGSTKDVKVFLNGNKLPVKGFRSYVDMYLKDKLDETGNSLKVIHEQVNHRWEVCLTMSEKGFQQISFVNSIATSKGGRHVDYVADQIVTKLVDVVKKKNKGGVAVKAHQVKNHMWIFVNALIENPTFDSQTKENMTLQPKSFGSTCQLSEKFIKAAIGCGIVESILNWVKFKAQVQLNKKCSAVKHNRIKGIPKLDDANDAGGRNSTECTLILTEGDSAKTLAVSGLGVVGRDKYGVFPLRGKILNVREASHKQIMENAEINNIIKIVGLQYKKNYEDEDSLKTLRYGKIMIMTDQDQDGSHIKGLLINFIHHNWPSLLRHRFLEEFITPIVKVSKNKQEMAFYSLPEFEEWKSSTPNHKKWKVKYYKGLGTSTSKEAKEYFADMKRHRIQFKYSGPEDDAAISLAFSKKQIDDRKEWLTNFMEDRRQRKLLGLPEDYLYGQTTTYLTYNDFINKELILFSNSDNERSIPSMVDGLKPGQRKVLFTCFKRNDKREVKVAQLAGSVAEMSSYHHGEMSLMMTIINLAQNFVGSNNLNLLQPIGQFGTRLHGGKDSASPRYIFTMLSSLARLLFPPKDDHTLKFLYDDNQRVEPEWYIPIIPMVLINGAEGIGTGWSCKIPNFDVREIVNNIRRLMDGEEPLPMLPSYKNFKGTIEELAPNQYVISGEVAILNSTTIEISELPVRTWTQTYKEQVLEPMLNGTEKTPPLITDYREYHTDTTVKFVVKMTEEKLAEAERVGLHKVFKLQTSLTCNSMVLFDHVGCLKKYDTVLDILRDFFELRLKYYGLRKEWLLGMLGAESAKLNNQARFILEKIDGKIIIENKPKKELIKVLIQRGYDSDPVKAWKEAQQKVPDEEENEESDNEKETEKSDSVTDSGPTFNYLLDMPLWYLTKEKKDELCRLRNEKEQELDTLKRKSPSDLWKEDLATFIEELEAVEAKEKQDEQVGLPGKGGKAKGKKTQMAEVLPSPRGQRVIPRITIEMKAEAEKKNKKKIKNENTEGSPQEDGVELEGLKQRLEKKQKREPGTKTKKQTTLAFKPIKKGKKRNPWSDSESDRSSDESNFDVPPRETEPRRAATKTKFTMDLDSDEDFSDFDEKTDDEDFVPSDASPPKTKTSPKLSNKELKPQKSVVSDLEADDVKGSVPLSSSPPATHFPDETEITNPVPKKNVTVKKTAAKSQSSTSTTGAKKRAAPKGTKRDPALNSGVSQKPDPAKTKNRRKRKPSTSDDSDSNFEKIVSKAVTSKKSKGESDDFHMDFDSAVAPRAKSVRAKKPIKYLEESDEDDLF

Experiment [2] concerns the target T1, DNA topoisomerase 2-alpha. Conditions: K562, 25 uM.
Experiment [3] deals with T1, DNA topoisomerase 2-alpha. Kind of experiment: Inhibition of DNA topoisomerase 2alpha-mediated pBR322 DNA cleavage at 20 uM by SDS-PAGE.
The target of experiment [4] is T1, DNA topoisomerase 2-alpha. Conditions: 50 uM.
Experiment [5] deals with T1, DNA topoisomerase 2-alpha. As to the kind of experiment: Inhibition of DNA topoisomerase 2alpha-mediated pBR322 DNA cleavage at 100 uM by SDS-PAGE. In a few lines:
as §1

Experiment [6] addresses T1, DNA topoisomerase 2-alpha. Conditions: K562, 50 uM.
The next experiment deals with K562. Kind of experiment: Cytotoxicity against human K562 cells after 72 hrs by MTS assay. The format is functional, cell-based. The conditions noted are these: K562, 72 h. Summed up:
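K562 cells in αMEM with 10% fetal calf serum, 37°C, 5% CO2. Exponentially growing cells seeded at 6000/well. Compound added from DMSO stock (final DMSO 0.5% v/v), continuous exposure for 72 h. MTS added for a further 3 h and absorbance read. Three replicates per concentration. IC50 from a four-parameter logistic fit.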

For experiment [7], the target named is T1, DNA topoisomerase 2-alpha. As to the kind of experiment: Inhibition of DNA topoisomerase 2alpha in human K562 cells assessed as protein-DNA covalent complex formation under UV irradiation by scintillation counting. The format is cell-based. In a few lines: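 Radiolabelled K562 cells (1.5×10^6/ml, pH 7.4 buffer) given compound (2.5–20 μM), then irradiated or not at 365 nm for 5 min from 16 mm. Incubated 60 min at 37°C in the dark. SDS/KCl-precipitated protein-DNA complexes measured by scintillation, with 3H normalised to 14C. Nine experiments on different days. Paired t-tests of UV versus no UV at each concentration.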

Experiment [8] addresses T1, DNA topoisomerase 2-alpha. Kind of experiment: Inhibition of DNA topoisomerase 2alpha in human K562 cells assessed as protein-DNA covalent complex formation at 80 uM by scintillation counting. The format is cell-based. In a few lines:
(§2)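 K562 or K/VP.5 cells prelabelled 24 h with [3H]thymidine and [14C]leucine. Cells held at 1.5×10^6/ml in HEPES-buffered saline-glucose pH 7.4 and exposed to compound for 60 min at 37°C in the dark. Protein-DNA complexes precipitated with SDS/KCl after lysis and DNA shearing, and counted by scintillation. 3H normalised to 14C protein.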

Experiment [9] deals with T1, DNA topoisomerase 2-alpha. As to the kind of experiment: Ratio of etoposide IC50 to IC50 for drug against human DNA topoisomerase 2alpha-mediated decatenation of kinetoplast plasmid DNA by fluorescent plate reader.
The target in experiment [10] is T1, DNA topoisomerase 2-alpha. As to the kind of experiment: Inhibition of DNA topoisomerase 2alpha in human K-VP.5 cells assessed as decrease in protein-DNA covalent complex formation at 80 uM by scintillation counting. Format: cell-based. Summed up: as §2

The structures appear in SMILES notation. Calls of active or inactive are those of the source. The calls are words filed in the database; no cut-off is given here.

As usually defined, the inhibition is the share of the control response that was lost under treatment. `CC[C@@]1(O)C(=O)OCc2c1cc1n(c2=O)Cc2cc3ccccc3nc2-1`: the inhibition in experiment [1] is 40%.

The term IC50 denotes the concentration that inhibits the measured activity by half. Higher therefore signals a need for much substance. With `COc1cc([C@@H]2c3cc4c(cc3[C@@H](O[C@@H]3O[C@@H]5CO[C@@H](C)O[C@H]5[C@H](O)[C@H]3O)[C@H]3COC(=O)[C@H]23)OCO4)cc(OC)c1O` [ETOPOSIDE], the inhibition result in experiment [2] and in experiment [3] was “inactive” each time. In addition, the inhibition entry in [4], in experiment [5] and in [6] was “Active” each time. For the same compound, the IC50 with K562 turned out to be 420 nM.

As to `COc1cc([C@@H]2c3cc4c(cc3[C@@H](NC(=O)c3ccc(C5(C(F)(F)F)N=N5)cc3)[C@H]3COC(=O)[C@H]23)OCO4)cc(OC)c1O` [DIAZIRINE], the inhibition result in experiment [1], in experiment [8], in experiment [5] and in [10] was “Active” in each case. Besides, the inhibition entry in [3] was “inactive”. Further, the inhibition result in [7] was “Dose-dependent effect”. Further, the Ratio IC50 in [9] was determined as 2.
